Laboratory results reported in PubChem BioAssay.
Unmarked numbers belong to inactive results. Records with an inconclusive call do not appear. The source made the active and inactive calls.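 The calls were made as follows, unless noted: active = viability at or below 27.92% in each of two runs, the all-compound median minus 4 SD; inconclusive = no clear call, values can overlap the other calls; inactive = the rest.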

Tests used:
[1] = OD615 S. cerevisiae growth inhibition, permissive medium, pilot counter-assay, permissive growth control for S. cerevisiae lifespan shortening project (AID 705;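 active = growth inhibition above 25% in both replicates, a cutoff set 3 SD above the mean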); settings: OD615, 24 h, at 10 µM, hits give high values
Summary of the method: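 Test system: Saccharomyces cerevisiae strain carrying genetically modified DeaD replicative-lifespan system; buffer or medium: SC raffinose/galactose permissive medium; dosing: one dose 10 µM, DMSO 0.25% final; times: 24 h exposure, 30 °C; measured by: OD at 615 nm; read-out basis: growth inhibition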

[2] = Restrictive medium S. cerevisiae growth inhibition, OD615, pilot screen of yeast lifespan reduction project, restrictive growth control (AID 706;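 active = growth inhibition above a set limit, 3 SD over mean compound inhibition, in both replicates, cut at about 43% in these data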;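 also: modified DeaD lifespan yeast strain shifted to restrictive glucose medium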); settings: OD615, 48 h, at 10 µM, hits give high values
Summary of the method: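 material = engineered S. cerevisiae DeaD strain | buffer or medium = glucose-based CSMM-D restrictive medium | dosing = one concentration, 10 µM final, 0.25% DMSO | schedule = 4 h pre-growth plus 48 h compound exposure, 30 °C | detection = OD615 absorbance reading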

[3] = viability gain of MRP-1-high H69AR cells under doxorubicin, pilot screen, MRP-1 activator project, CellTiter-Glo, duplicate (AID 807;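 active = viability increase at or above a cutoff of the median across tested compounds plus 3 SD, cut at about 8.5% in these data, passing the limit was not always enough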;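 also: compound pretreatment 18-22 h then 72 h combined with doxorubicin; 0% = doxorubicin alone and 100% = vehicle without doxorubicin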); settings: H69AR viability with doxorubicin, CellTiter-Glo luminescence; at 10 µM; hits give high values
[4] = growth suppression of beta-catenin knockout HCT116, pilot screen, human colon tumor cells (AID 823;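 active = cell viability at or below a set limit in both duplicate runs, the limit being the all-compound median minus 4 SD, cut at about 23% in these data, passing the limit was not always enough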;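 also: 0% = wells killed by 20 µM Hyamine and 100% = untreated DMSO cell wells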); settings: CellTiter-Glo, 60 h, at 10 µM, hits give low values
[5] = growth suppression of PTEN-deleted HCT116, pilot screen, cell-based, HCT116 clonal line, CellTiter-Glo (AID 824); settings: 60 h, at 10 µM, hits give low values;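 also: 0% = 20 µM Hyamine control and 100% = vehicle cell control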
[6] = inhibitors of the yeast RAM network, pilot screen, dse1pr::URA3 reporter, 5-FOA selection (AID 869;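 active = inhibition over a set limit, the all-compound mean plus 3 SD, in both replicate runs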;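 also: 0% = DMSO wells with no growth and 100% = 10 µM 1-NA-PP1 with full growth; RAM network block rescues cells from 5-FOA so hits raise OD615 growth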); settings: S. cerevisiae dse1pr::URA3 5-FOA growth, OD615, 2 d; at 10 µM; hits give high values; strain carries analog-sensitive mutant Cbk1 kinase
[7] = RAM signaling pathway blockade in yeast – S. cerevisiae, Pdr1DBD-CYC8 efflux-inhibited sensitized strain, primary screen (AID 1298;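 active = RAM network inhibition above 8.4% in each of two replicates, 3 SD over the compound average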;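 also: 0% = DMSO untreated cells without growth and 100% = 10 µM 1-NA-PP1 full growth; higher means more yeast growth rescued from 5-FOA killing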); settings: S. cerevisiae cbk1-as DSE1-URA3 strain, 5-FOA growth OD615, 2 d; at 50 µM; hits give high values

| Structure (SMILES) | growth inhibition [1] [%] | growth inhibition [2] | viability increase [3] [%] | viability [4] [%] | viability [5] [%] | inhibition [6] [%] | RAM network inhibition [7] [%] |
| --- | --- | --- | --- | --- | --- | --- | --- |
| COc1ccc2[nH]c(C)c(CN3CCC(C)CC3)c(=O)c2c1 | 0.03 | -2.44% | -2.02 | 98.5 | 90.8 | 1.03 | 2.42 |
| CC(C)N(C(=O)COc1ccc(Br)cc1Cl)C(C)C | -6.94 | -12.8% | 0.81 | 76.5 | 83.1 | 1.12 | 0.74 |
| CN1CCN(Cc2c(O)ccc3c(=O)c(Oc4ccccc4Cl)c(C(F)(F)F)oc23)CC1 | -4.67 | 12.6% | -0.67 | 98 | 96.7 | 0.13 | 1.25 |
| N=c1n(-c2ccccc2)c(O)cc(=O)n1-c1ccccc1 | -1.26 | 1.77% | 0.05 | 98.1 | 99.5 | 0.73 | 6.52 |
| Cc1ccc(OCC(O)CN2CCN(CC(O)COc3ccc(C)cc3Cl)CC2)c(Cl)c1 (configuration not stated) | -5.18 | -17.4% | -4.02 | 77.7 | 81.8 | 2.03 | 2.76 |
| O=C(C1=C(O)C(=O)N(c2ncccn2)C1c1cccs1)c1ccco1 (configuration not stated) | 0.75 | 7.12% | -4.29 | 86.5 | 85.3 | 1.54 | 1.69 |
| CCC(c1ccccc1)c1nc(-c2ccccn2)no1 (configuration not stated) | -3.45 | -5.84% | 1.44 | 91.8 | 97.8 | 0.495 | 3.77 |
| CCCCC(=O)Nc1nc(C)c(C(C)=O)s1 | -13.3 | -2.2% | 0.48 | 98.8 | 88.7 | 1.14 | -1 |
| CCOc1cc(/C=N/O)cc(Br)c1OC | -1.28 | -18.2% | -3.13 | 106 | 97.1 | 1.22 | 5.14 |
| CC1CCCC(C)N1C(=O)Cn1c(=O)sc2ccccc21 (configuration not stated) | -4.41 | 8.62% | -3.08 | 97.8 | 90.6 | 0.87 | 4.18 |
| O=C(CSc1nccn1-c1cccc(Cl)c1)Nc1ccc2c(c1)OCCO2 | -11.7 | 2.4% | 6.11 | 101 | 93 | 2.52 | 3.35 |
| O=C(Nc1ccc(F)cc1F)N1CCN(c2ncccn2)CC1 | -14.8 | -26.3% | -0.19 | 106 | 100 | 1.76 | 3.24 |
| CC1CCCC(NC(=O)Cn2cc3c(n2)CCCCC3)C1C (configuration not stated) | -16 | -6.99% | 0.62 | 95.7 | 90.8 | -0.355 | 0.1 |
| Cc1cccc(OCCOCCSc2ncccn2)c1 | -8.47 | 8.79% | -1.63 | 97.9 | 94.8 | 0.99 | 6.33 |
| COc1ccc(NC(=O)C2CCN(S(=O)(=O)c3cccc4cccnc34)CC2)cc1OC | -4.2 | 0.21% | -1.69 | 107 | 96.6 | 1.41 | 1.04 |
| Cc1c(C(=O)NCc2cccnc2)sc2nc(-c3ccc(F)cc3)cn12 | -6.33 | 22.2% | 0.45 | 77.3 | 78 | 1.01 | 2.56 |
| COc1cc(CCC(=O)N2CCN(c3ccc(N4CCOCC4)nn3)CC2)cc(OC)c1OC | 7.64 | 14.6% | -1.86 | 106 | 112 | 0.43 | 4.7 |
| COc1cccc2c(=O)n(CC(=O)NC3CCCCC3)ccc12 | 0.435 | -6.59% | -1.27 | 103 | 90.3 | 1.58 | 4.45 |

| Structure (SMILES) | growth inhibition [1] [%] | growth inhibition [2] | viability increase [3] [%] | viability [4] [%] | viability [5] [%] | inhibition [6] [%] | RAM network inhibition [7] [%] |
| --- | --- | --- | --- | --- | --- | --- | --- |
| NC(=O)c1oc2ccccc2c1NC(=O)CCc1ccccc1 | 1.12 | 2.84% | -2.96 | 96.8 | 97.2 | 0.36 | 3.76 |
| Cc1ccccc1-n1nc2c(c1NC(=O)COc1ccc(Cl)cc1)CS(=O)C2 (configuration not stated) | -5.57 | -3.5% | 0.22 | 98.3 | 92.6 | 1.46 | 1.42 |
| O=C(c1ccccc1)c1ccc2nc(N3CCCCC3)c3nncn3c2c1 | 12.4 | 57.7% (active) | -3.48 | 45.4 | 56.4 | 2.53 | 4.08 |
| CC(C)Cn1c(CN2C(=O)c3ccccc3C2=O)nc2ccccc2c1=O | -8.43 | -9.18% | -0.19 | 98.4 | 93.4 | 3.54 | 5.36 |
| COc1ccc(S(=O)(=O)n2nc(-c3cc(OC)c(OC)c(OC)c3)cc2N)cc1OC | -12 | 12.7% | -3.64 | 56.3 | 74.8 | 0.16 | 5.52 |
| CC(c1cccnc1)N(CCN(C)C)C(=O)Nc1ccc(Cl)c(Cl)c1 (configuration not stated) | -5.64 | -0.46% | -3.34 | 88.9 | 84.4 | 1.33 | 5.39 |
| O=C(c1ccccc1S(=O)(=O)NCc1ccccc1)N1CCCC1 | -12 | -20.3% | -0.09 | 110 | 98 | 1.66 | 3.93 |
| COC(=O)c1ccc(NS(=O)(=O)c2ccc3c(c2)oc(=O)n3C)cc1 | -4.12 | -3.33% | 1.49 | 103 | 96.4 | 0.69 | 7.21 |
| CC(=O)c1ccc(NC(=O)C2CCCN2S(=O)(=O)c2ccc(F)cc2)cc1 (configuration not stated) | -5.81 | 0.06% | 0.59 | 98.5 | 96.2 | 2.9 | 1.64 |
| Cc1nc(SCC(=O)Nc2cccc(Cl)c2)n[nH]1 | -4.9 | -4.81% | -1.48 | 97 | 97.7 | 0.56 | -0.63 |
| CC1CC(C(O)c2ccccn2)C(=O)C(C(O)c2ccccn2)C1 (configuration not stated) | 9.67 | -1.25% | -3.28 | 97.8 | 90.3 | 0.35 | -0.58 |
| COc1cc(C(=O)Nc2ccc(S(=O)(=O)N3CCCCC3C)cc2)cc(OC)c1OC (configuration not stated) | -18.5 | -16.6% | -4.48 | 69.9 | 65.7 | 1.7 | 4.51 |
| Cc1ccc2c(CC(=O)O)coc2c1C | 3.31 | 33.3% | -2.01 | 88 | 89.5 | -0.555 | -1.19 |
| O=C(C1CCN(S(=O)(=O)c2cccc3cccnc23)CC1)N1CCN(c2ccccc2)CC1 | 1.1 | 16.9% | -3.27 | 87.7 | 83.8 | 1.76 | 6.12 |
| COc1ccc(Nc2oc(COc3ccccc3F)nc2C#N)cc1 | -10.6 | 11.6% | -7.35 | 51.3 | 53.3 | 2.25 | 3.24 |
| CSC1=NCCN1C(=O)c1ccc(Br)o1 | -2.9 | -7.89% | 2.54 | 102 | 94.5 | 0.975 | 7.19 |
| Cc1nc2sc(C(c3ccco3)N3CCN(c4ccccc4)CC3)c(O)n2n1 (configuration not stated) | -2.19 | -0.705% | 3.13 | 97.3 | 101 | 1.73 | 3 |
| O=C(NCc1cccnc1)c1nnc(Cc2ccc(F)cc2)o1 | 7.17 | 2.65% | 2.16 | 98.4 | 103 | 0.03 | 3.62 |
